697 NFkB inh: inhibitors of the PMA/ionomycin-induced NF-kB reporter in 697 B cells | 697 B-cell NF-kB luciferase reporter, 16 h | inhibition, % at 4 µM | 330,000 compounds, 0.33% hits | AID 435022; in the data active = inhibition above about 35%
XBP1 UPR activ: adaptive UPR (XBP1) activation; activation, % at 20 µM; AID 463104; CHO-XBP1 luciferase reporter, IRE1-XBP1 UPR activation, luminescence; percent of tunicamycin response, DMSO as zero; 330,000 compounds, 0.33% hits;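 active = versus positive control, 20 µM dose yields 30% or more activation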;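 also: 100% = tunicamycin at 10 µg/mL and 0% = DMSO only wells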
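Material: CHO cell line with stable XBP1 luciferase reporter; schedule: 16-18 h cell attachment at 37 °C, then 6 h compound exposure; signal: glow luminescence from Steady-Glo reagent; medium: serum-containing F12 medium, 10% FBS; benchmarks: tunicamycin 10 µg/mL and vehicle-only wells; read-out: percent activation relative to tunicamycin reference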
CHOP UPR activ: apoptotic UPR (CHOP) activation. CHO-CHOP luciferase reporter, luminescence; percent of tunicamycin response over DMSO baseline. activation, % at 10 µM. 330,000 compounds, 0.34% hits;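 active = at 10 µM dose, activation of 40% or more, normalized to positive control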;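 also: 100% = tunicamycin at 10 µg/mL and 0% = DMSO alone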
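Assay system: CHO-CHOP cells, stable luciferase reporter of PERK-eIF2a-CHOP signalling / Buffer or medium: F12 plus 10% serum / Compound dosing: one dose, 10 µM in 0.5% DMSO / Times: 6 h compound treatment, 37 °C / Technique: luciferase luminescence / Read-out: % reporter activation, DMSO baseline versus tunicamycin full activation / Benchmarks: tunicamycin and DMSO controls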
Jurkat NFkB inh: lowers PMA/ionomycin-induced NF-kB signal in Jurkat cells; 330,000 compounds, 0.53% hits; inhibition, % at 4 µM; PMA/ionomycin-induced NF-kB luciferase reporter, luminescence; in the data active = inhibition above about 50%
CRFR2-BP antag: blocks CRF-induced signaling of the CRF-BP/CRF-R2 complex; HEK293 CRF-R2/CRF-BP, CRF-induced calcium fluorescence; 350,000 compounds, 0.59% hits; AID 588475; inhibition, % at 11.8 µM;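 active = inhibition of the ligand-induced calcium signal above about 50% at the single tested concentration, limit read from the data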
697 NFkB conf: lowers PMA/ionomycin-induced NF-kB signal in 697 B cells | inhibition, % at 4 µM | 2,000 compounds, 35% hits | shares compounds with 697 NFkB inh | AID 449746 | 697 B-cell NF-kB luciferase, 16 h; in the data active = inhibition mostly above about 28%, no sharp cut-off; inactive = mostly below about 22%
* hit, by the source's call. The list is not random: actives were taken first. Their share in the collection is about 1.8%.

`CCOc1ccc(NC(=O)[C@@H]2CCC(=O)N2C2OC(=O)c3ccccc32)cc1` (some centres undefined) gave 697 NFkB inh 8.7, XBP1 UPR activ -0.7, CHOP UPR activ -0.7, Jurkat NFkB inh -12.5 and CRFR2-BP antag -4.2.
`O=S(=O)(Nc1cccc(-c2ccc3nncn3n2)c1)c1cc(F)ccc1F` gave 697 NFkB inh 7.8, XBP1 UPR activ 2.0, CHOP UPR activ -2.0, Jurkat NFkB inh 0.9 and CRFR2-BP antag -12.5.
For N/C(=N\OC(=O)c1ccc(Cl)cc1)c1[nH]ncc1Br the results were 697 NFkB inh -394.1, XBP1 UPR activ -10.1, CHOP UPR activ -8.0, Jurkat NFkB inh -138.2, CRFR2-BP antag -15.9 and 697 NFkB conf -275.4.
For O=C(c1ccc(N2CCCC2)c([N+](=O)[O-])c1)N1CCc2ccccc2C1 the results were 697 NFkB inh 36.5*, XBP1 UPR activ 3.3, CHOP UPR activ 3.0, Jurkat NFkB inh 2.5, CRFR2-BP antag -3.3 and 697 NFkB conf 15.7.
`NC(=O)COc1cccc(/C=N/NC(=O)c2ccc(-n3cccc3)cc2)c1` gave 697 NFkB inh 51.8*, XBP1 UPR activ 0.7, CHOP UPR activ 2.3, Jurkat NFkB inh 10.2, CRFR2-BP antag 12.1 and 697 NFkB conf -7.2.
For O=S1(=O)CCN(CCc2ccccc2)CC1 the results were CRFR2-BP antag -33.7.
`Cn1c(=O)[nH]c(=O)c2c1nc(N/N=C/c1ccncc1)n2Cc1ccc(Cl)cc1` gave 697 NFkB inh 37.7*, XBP1 UPR activ 5.3, CHOP UPR activ 1.5, Jurkat NFkB inh -1.5, CRFR2-BP antag -4.7 and 697 NFkB conf 17.6.
`Cc1sc(NC(=O)c2ccco2)c(C(c2cccnc2)N2CCC(C)CC2)c1C` (centres undefined) gave 697 NFkB inh 35.7*, XBP1 UPR activ 1.9, CHOP UPR activ 0.3, Jurkat NFkB inh 36.1, CRFR2-BP antag -95.9 and 697 NFkB conf -11.8.
`COc1cccc(NC(=O)CN(C)C(=O)c2cc(S(=O)(=O)N3CCCCCC3)ccc2OC)c1` gave 697 NFkB inh 1.4, XBP1 UPR activ -3.2, CHOP UPR activ -0.5, Jurkat NFkB inh 6.3 and CRFR2-BP antag -0.1.
`Cc1cccc(Oc2nc(-c3ccccn3)nc3ccccc23)c1` gave 697 NFkB inh -46.7, XBP1 UPR activ 12.1, CHOP UPR activ 37.7, Jurkat NFkB inh -15.9 and CRFR2-BP antag -15.7.
CCOC(=O)C1(N(CC)CC)Sc2cc(C)ccc2NC1=O (centres undefined) was read as 697 NFkB inh 6.1, XBP1 UPR activ -1.7, CHOP UPR activ -0.5, Jurkat NFkB inh 25.8 and CRFR2-BP antag -26.9.
COc1ccc(-c2csc(N3C(=N)SCC3=O)n2)cc1 was read as 697 NFkB inh -378.4, XBP1 UPR activ -4.5, CHOP UPR activ 0.8, Jurkat NFkB inh -104.2, CRFR2-BP antag -9.5 and 697 NFkB conf -312.9.
Screening COC(=O)c1[nH]c2ccc(C)cc2c1NC(=O)Nc1ccccc1OC returned 697 NFkB inh 35.7*, XBP1 UPR activ -2.2, CHOP UPR activ -2.6, Jurkat NFkB inh 9.0, CRFR2-BP antag -20.1 and 697 NFkB conf 25.9*.
`COc1ccc(OC)c(C2C(C(=O)c3ccc(C)o3)=C(O)C(=O)N2CCN2CCOCC2)c1` (centres undefined) gave 697 NFkB inh 13.0, XBP1 UPR activ -3.9, CHOP UPR activ 1.9, Jurkat NFkB inh 1.3 and CRFR2-BP antag 12.3.
For Cc1c(/C=N/NC(=O)c2cccs2)c2ccccc2n1Cc1ccccc1Cl the results were 697 NFkB inh inactive, XBP1 UPR activ 2.1, CHOP UPR activ 4.0, Jurkat NFkB inh -45.8, CRFR2-BP antag -8.5 and 697 NFkB conf 3.5.
Screening Cc1nc2ccccc2c(=O)n1/N=C1\C(=O)N(C)c2ccccc21 returned 697 NFkB inh 58.4*, XBP1 UPR activ 6.2, CHOP UPR activ 38.0, Jurkat NFkB inh -7.0 and 697 NFkB conf 7.5.
`COc1ccc(NC(=O)CCC(=O)N2CCC(c3ccccc3)=N2)cc1S(=O)(=O)N1CCCCC1` gave CRFR2-BP antag 5.8.
For COc1cc(-c2nc3ccc(N4CCN(C)CC4)cc3[nH]2)cc(OC)c1OC the results were 697 NFkB inh 37.8*, XBP1 UPR activ 1.8, CHOP UPR activ 1.2, Jurkat NFkB inh -31.8, CRFR2-BP antag 3.7 and 697 NFkB conf 31.4*.
Screening CCN1C(=O)c2cccc3c(S(=O)(=O)NCC4CCCO4)ccc1c23 (centres undefined) returned 697 NFkB inh 37.5*, XBP1 UPR activ -3.1, CHOP UPR activ -0.2, Jurkat NFkB inh 1.1, CRFR2-BP antag -4.0 and 697 NFkB conf 59.3*.
For Cc1cc(C)c2nc(NC(=O)C3CSC4(C)CCC(=O)N34)sc2c1 (centres undefined) the results were 697 NFkB inh 47.5*, XBP1 UPR activ -0.7, CHOP UPR activ 2.9, Jurkat NFkB inh -7.5, CRFR2-BP antag -20.2 and 697 NFkB conf 45.5*.
For CC(C)CC1C(=O)N(Cc2cn(Cc3ccco3)nn2)CCS(=O)(=O)N1Cc1ccc(-c2ccc(F)cc2)cc1 (centres undefined) the results were CRFR2-BP antag -26.1.
For O=C(Nc1cccc(Br)c1)c1ccc2c(c1)SC1=NS(=O)(=O)CCN12 the results were 697 NFkB inh 46.0*, XBP1 UPR activ -4.9, CHOP UPR activ 0.4, Jurkat NFkB inh -1.1, CRFR2-BP antag 3.8 and 697 NFkB conf 40.6*.
Screening Cc1ccc(/C=C2\SC(=S)N(CCCC(=O)Nc3ccc(O)cc3)C2=O)cc1 returned 697 NFkB inh 92.2*, XBP1 UPR activ -1.1, CHOP UPR activ -7.0, Jurkat NFkB inh -1.0, CRFR2-BP antag 4.7 and 697 NFkB conf 90.1*.
`COc1ccc(CNC(=O)C(=O)NCCCn2ccnc2)cc1` gave 697 NFkB inh 37.5*, XBP1 UPR activ -4.3, CHOP UPR activ 0.0, Jurkat NFkB inh 0.2, CRFR2-BP antag 13.2 and 697 NFkB conf 19.6.
O=C(c1noc2c1CSc1ccccc1-2)N1CCN(c2ccc(Cl)cc2)CC1 was read as 697 NFkB inh -3.5, XBP1 UPR activ -1.0, CHOP UPR activ -1.2, Jurkat NFkB inh 19.8 and CRFR2-BP antag -4.7.
For Cn1c(-c2ncc(F)cc2F)cc2onc(-c3c(F)cccc3Cl)c2c1=O the results were 697 NFkB inh -98.6, XBP1 UPR activ -3.6, CHOP UPR activ 6.6, Jurkat NFkB inh -0.2 and CRFR2-BP antag -1.5.
`CCN(C(=O)COC(=O)CSc1ccccc1)c1c(N)n(Cc2ccccc2)c(=O)[nH]c1=O` gave 697 NFkB inh 4.6, XBP1 UPR activ -0.9, CHOP UPR activ -1.7, Jurkat NFkB inh -1.7 and CRFR2-BP antag 2.0.
Screening O=C(NCc1nnc(SCC(=O)N2CCOCC2)o1)c1c(F)cccc1F returned 697 NFkB inh 27.3, XBP1 UPR activ -5.2, CHOP UPR activ 0.8, Jurkat NFkB inh 7.6 and CRFR2-BP antag 4.8.

Compound activity as filed in PubChem BioAssay.
